{"source": "ChEMBL document CHEMBL1150781", "about": "“High-level gentamicin resistance mediated by a Tn4001-like transposon in seven nonclonal hospital isolates of Streptococcus pasteurianus” (2007)", "type_in_all_cases": "functional", "key": {"[1]": {"system": "Streptococcus pasteurianus", "assay": "Antibacterial activity against high-level gentamicin resistant Streptococcus pasteurianus SB10 isolate carrying transposon-borne resistance gene [aac(6')Ie-aph(2'')Ia] by agar dilution method", "procedure,_shortened": "(§1)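 MIC by agar dilution following CLSI guidelines; test organisms were clinical S. bovis/S. pasteurianus isolates recovered from blood cultures.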"}, "[2]": {"system": "Streptococcus equinus", "assay": "Antibacterial activity against Streptococcus bovis ATCC 33317 by agar dilution method", "procedure,_shortened": "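MIC read by agar dilution against S. bovis/S. pasteurianus, run to CLSI guidelines.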"}, "[3]": {"system": "Streptococcus pasteurianus", "assay": "Antibacterial activity against high-level gentamicin resistant Streptococcus pasteurianus SB40 isolate carrying transposon-borne resistance gene [aac(6')Ie-aph(2'')Ia] by agar dilution method", "procedure,_shortened": "as §1"}, "[4]": {"system": "Enterococcus faecalis", "assay": "Antimicrobial activity against Enterococcus faecalis ATCC 29212 by agar dilution method"}, "[5]": {"system": "Streptococcus pasteurianus", "assay": "Antibacterial activity against high-level gentamicin resistant Streptococcus pasteurianus SB41 isolate carrying transposon-borne resistance gene [aac(6')Ie-aph(2'')Ia] by agar dilution method", "procedure,_shortened": "as §1"}, "[6]": {"system": "Streptococcus pasteurianus", "assay": "Antibacterial activity against high-level gentamicin resistant Streptococcus pasteurianus SB28 isolate carrying transposon-borne resistance gene [aac(6')Ie-aph(2'')Ia] by agar dilution method", "procedure,_shortened": "as §1"}, "[7]": {"system": "Streptococcus pasteurianus", "assay": "Antibacterial activity against high-level gentamicin resistant Streptococcus pasteurianus SB34 isolate carrying transposon-borne resistance gene [aac(6')Ie-aph(2'')Ia] by agar dilution method", "procedure,_shortened": "as §1"}, "[8]": {"system": "Streptococcus pasteurianus", "assay": "Antibacterial activity against high-level gentamicin resistant Streptococcus pasteurianus SB33 isolate carrying transposon-borne resistance gene [aac(6')Ie-aph(2'')Ia] by agar dilution method", "procedure,_shortened": "as §1"}, "[9]": {"system": "Streptococcus pasteurianus", "assay": "Antibacterial activity against high-level gentamicin resistant Streptococcus pasteurianus SB30 isolate carrying transposon-borne resistance gene [aac(6')Ie-aph(2'')Ia] by agar dilution method", "procedure,_shortened": "as §1"}}, "data": [{"molecule": "NCC[C@H](O)C(=O)N[C@@H]1C[C@H](N)[C@@H](O[C@H]2O[C@H](CN)[C@@H](O)[C@H](O)[C@H]2O)[C@H](O)[C@H]1O[C@H]1O[C@H](CO)[C@@H](O)[C@H](N)[C@H]1O", "note": "[AMIKACIN]", "values": [{"measurement": "MIC", "setting": "[1]", "value": 64, "unit": "µg/mL"}, {"measurement": "MIC", "setting": "[2]", "value": 64, "unit": "µg/mL"}, {"measurement": "MIC", "setting": "[3]", "value": 32, "unit": "µg/mL"}, {"measurement": "MIC", "setting": "[4]", "value": 64, "unit": "µg/mL"}, {"measurement": "MIC", "setting": "[5]", "value": 32, "unit": "µg/mL"}, {"measurement": "MIC", "setting": "[6]", "value": 512, "unit": "µg/mL"}, {"measurement": "MIC", "setting": "[7]", "value": 32, "unit": "µg/mL"}, {"measurement": "MIC", "setting": "[8]", "value": 32, "unit": "µg/mL"}, {"measurement": "MIC", "setting": "[9]", "value": 128, "unit": "µg/mL"}]}, {"molecule": "CCC[C@@H]1C[C@@H](C(=O)N[C@@H]([C@H]2O[C@H](SC)[C@H](O)[C@@H](O)[C@H]2O)[C@H](C)Cl)N(C)C1", "note": "[CLINDAMYCIN]", "values": [{"measurement": "MIC", "setting": "[1]", "value": 256, "unit": "µg/mL"}, {"measurement": "MIC", "setting": "[2]", "value": "< 0.03", "unit": "µg/mL"}, {"measurement": "MIC", "setting": "[3]", "value": 512, "unit": "µg/mL"}, {"measurement": "MIC", "setting": "[4]", "value": 4, "unit": "µg/mL"}, {"measurement": "MIC", "setting": "[5]", "value": 512, "unit": "µg/mL"}, {"measurement": "MIC", "setting": "[6]", "value": 16, "unit": "µg/mL"}, {"measurement": "MIC", "setting": "[7]", "value": 128, "unit": "µg/mL"}, {"measurement": "MIC", "setting": "[8]", "value": 512, "unit": "µg/mL"}, {"measurement": "MIC", "setting": "[9]", "value": 0.5, "unit": "µg/mL"}]}, {"molecule": "CC[C@H]1OC(=O)[C@H](C)[C@@H](O[C@H]2C[C@@](C)(OC)[C@@H](O)[C@H](C)O2)[C@H](C)[C@@H](O[C@@H]2O[C@H](C)C[C@H](N(C)C)[C@H]2O)[C@](C)(O)C[C@@H](C)C(=O)[C@H](C)[C@@H](O)[C@]1(C)O", "note": "[ERYTHROMYCIN]", "values": [{"measurement": "MIC", "setting": "[1]", "value": "> 512", "unit": "µg/mL"}, {"measurement": "MIC", "setting": "[2]", "value": 0.06, "unit": "µg/mL"}, {"measurement": "MIC", "setting": "[3]", "value": "> 512", "unit": "µg/mL"}, {"measurement": "MIC", "setting": "[4]", "value": 2, "unit": "µg/mL"}, {"measurement": "MIC", "setting": "[5]", "value": "> 512", "unit": "µg/mL"}, {"measurement": "MIC", "setting": "[6]", "value": "> 512", "unit": "µg/mL"}, {"measurement": "MIC", "setting": "[7]", "value": "> 512", "unit": "µg/mL"}, {"measurement": "MIC", "setting": "[8]", "value": "> 512", "unit": "µg/mL"}, {"measurement": "MIC", "setting": "[9]", "value": "> 512", "unit": "µg/mL"}]}, {"molecule": "NC[C@H]1O[C@H](O[C@H]2[C@H](O)[C@@H](O[C@H]3O[C@H](CO)[C@@H](O)[C@H](N)[C@H]3O)[C@H](N)C[C@@H]2N)[C@H](O)[C@@H](O)[C@@H]1O", "note": "[KANAMYCIN]", "values": [{"measurement": "MIC", "setting": "[1]", "value": "> 4100", "unit": "µg/mL"}, {"measurement": "MIC", "setting": "[2]", "value": 128, "unit": "µg/mL"}, {"measurement": "MIC", "setting": "[3]", "value": "> 4100", "unit": "µg/mL"}, {"measurement": "MIC", "setting": "[4]", "value": 16, "unit": "µg/mL"}, {"measurement": "MIC", "setting": "[5]", "value": "> 4100", "unit": "µg/mL"}, {"measurement": "MIC", "setting": "[6]", "value": "> 4100", "unit": "µg/mL"}, {"measurement": "MIC", "setting": "[7]", "value": "> 4100", "unit": "µg/mL"}, {"measurement": "MIC", "setting": "[8]", "value": 4100, "unit": "µg/mL"}, {"measurement": "MIC", "setting": "[9]", "value": 4100, "unit": "µg/mL"}]}, {"molecule": "CN(C)c1ccc(O)c2c1C[C@H]1C[C@H]3[C@H](N(C)C)C(O)=C(C(N)=O)C(=O)[C@@]3(O)C(O)=C1C2=O", "note": "[MINOCYCLINE]", "values": [{"measurement": "MIC", "setting": "[1]", "value": 8, "unit": "µg/mL"}, {"measurement": "MIC", "setting": "[3]", "value": 16, "unit": "µg/mL"}, {"measurement": "MIC", "setting": "[5]", "value": 8, "unit": "µg/mL"}, {"measurement": "MIC", "setting": "[6]", "value": 16, "unit": "µg/mL"}, {"measurement": "MIC", "setting": "[7]", "value": 0.12, "unit": "µg/mL"}, {"measurement": "MIC", "setting": "[8]", "value": 16, "unit": "µg/mL"}, {"measurement": "MIC", "setting": "[9]", "value": 8, "unit": "µg/mL"}]}, {"molecule": "CCN[C@@H]1C[C@H](N)[C@@H](O[C@H]2OC(CN)=CC[C@H]2N)[C@H](O)[C@H]1O[C@H]1OC[C@](C)(O)[C@H](NC)[C@H]1O", "note": "[NETILMICIN]", "values": [{"measurement": "MIC", "setting": "[1]", "value": 64, "unit": "µg/mL"}, {"measurement": "MIC", "setting": "[2]", "value": 16, "unit": "µg/mL"}, {"measurement": "MIC", "setting": "[3]", "value": 16, "unit": "µg/mL"}, {"measurement": "MIC", "setting": "[4]", "value": 4, "unit": "µg/mL"}, {"measurement": "MIC", "setting": "[5]", "value": 8, "unit": "µg/mL"}, {"measurement": "MIC", "setting": "[6]", "value": 512, "unit": "µg/mL"}, {"measurement": "MIC", "setting": "[7]", "value": 32, "unit": "µg/mL"}, {"measurement": "MIC", "setting": "[8]", "value": 16, "unit": "µg/mL"}, {"measurement": "MIC", "setting": "[9]", "value": 128, "unit": "µg/mL"}]}, {"molecule": "CN[C@@H]1[C@H](O[C@H]2[C@H](O[C@H]3[C@H](O)[C@@H](O)[C@H](N=C(N)N)[C@@H](O)[C@@H]3N=C(N)N)O[C@@H](C)[C@]2(O)C=O)O[C@@H](CO)[C@H](O)[C@H]1O", "note": "[STREPTOMYCIN]", "values": [{"measurement": "MIC", "setting": "[1]", "value": 32, "unit": "µg/mL"}, {"measurement": "MIC", "setting": "[2]", "value": 64, "unit": "µg/mL"}, {"measurement": "MIC", "setting": "[3]", "value": 32, "unit": "µg/mL"}, {"measurement": "MIC", "setting": "[4]", "value": 32, "unit": "µg/mL"}, {"measurement": "MIC", "setting": "[5]", "value": 32, "unit": "µg/mL"}, {"measurement": "MIC", "setting": "[6]", "value": 64, "unit": "µg/mL"}, {"measurement": "MIC", "setting": "[7]", "value": 32, "unit": "µg/mL"}, {"measurement": "MIC", "setting": "[8]", "value": 32, "unit": "µg/mL"}, {"measurement": "MIC", "setting": "[9]", "value": 64, "unit": "µg/mL"}]}, {"molecule": "CN(C)[C@@H]1C(O)=C(C(N)=O)C(=O)[C@@]2(O)C(O)=C3C(=O)c4c(O)cccc4[C@@](C)(O)[C@H]3C[C@@H]12", "note": "[TETRACYCLINE]", "values": [{"measurement": "MIC", "setting": "[1]", "value": 128, "unit": "µg/mL"}, {"measurement": "MIC", "setting": "[2]", "value": 0.25, "unit": "µg/mL"}, {"measurement": "MIC", "setting": "[3]", "value": 256, "unit": "µg/mL"}, {"measurement": "MIC", "setting": "[4]", "value": 16, "unit": "µg/mL"}, {"measurement": "MIC", "setting": "[5]", "value": 256, "unit": "µg/mL"}, {"measurement": "MIC", "setting": "[6]", "value": 128, "unit": "µg/mL"}, {"measurement": "MIC", "setting": "[7]", "value": 0.25, "unit": "µg/mL"}, {"measurement": "MIC", "setting": "[8]", "value": 256, "unit": "µg/mL"}, {"measurement": "MIC", "setting": "[9]", "value": 128, "unit": "µg/mL"}]}]}
